# E-selectin induc: induces E-selectin expression in human endothelial cells | HUVEC E-selectin immunofluorescence imaging; normalized: neutral wells 0, TNF-alpha wells 100 | activation, % at 7.58 µM | 0.37% of 260,000 active;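 active = mean E-selectin-positive cell signal at least 10% of the positive control, reached in at least 60% of replicates, without over 20% cell loss; inconclusive = no rule given, readout overlaps actives, possibly toxicity-flagged; inactive = the rest, including those meeting only one limit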
# Target sequence (P16581 whole entry, looked up): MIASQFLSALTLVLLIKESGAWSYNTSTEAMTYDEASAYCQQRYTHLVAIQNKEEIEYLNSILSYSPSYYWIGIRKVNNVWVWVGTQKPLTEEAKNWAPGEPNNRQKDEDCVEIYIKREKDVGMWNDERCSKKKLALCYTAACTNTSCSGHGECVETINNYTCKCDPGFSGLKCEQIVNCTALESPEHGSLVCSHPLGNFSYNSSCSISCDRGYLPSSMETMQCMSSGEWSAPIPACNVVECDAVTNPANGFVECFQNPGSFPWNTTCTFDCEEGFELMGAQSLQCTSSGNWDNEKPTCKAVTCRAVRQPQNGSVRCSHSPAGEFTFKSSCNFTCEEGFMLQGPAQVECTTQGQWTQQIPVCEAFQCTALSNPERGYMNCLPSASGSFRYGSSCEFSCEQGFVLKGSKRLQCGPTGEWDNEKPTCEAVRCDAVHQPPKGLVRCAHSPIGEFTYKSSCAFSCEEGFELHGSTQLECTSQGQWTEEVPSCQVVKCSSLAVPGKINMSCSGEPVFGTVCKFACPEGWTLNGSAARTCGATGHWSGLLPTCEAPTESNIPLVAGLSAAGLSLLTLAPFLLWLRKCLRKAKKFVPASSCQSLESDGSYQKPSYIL
#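 Test system: HUVEC | Signal: Immunofluorescence imaging | Read-out: Percent E-selectin-positive cells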
# Cneo AK release: causes C. neoformans cell lysis. adenylate kinase release luminescence, 4 h; normalised: neutral wells 0, clomiphene wells 100. lysis activity, % at 15 µM. 0.2% of 360,000 active;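 active = mean lysis activity across replicates of at least 80%, whatever share of replicates individually reach that level; inactive = mean lysis activity below 80%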
#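 Schedule: static 4 h at 37 °C with compound, 1 h detection; system: C. neoformans cells; benchmarks: Clomiphene as positive control; buffer or medium: fresh YPD medium; measure: luminescence rise reflecting yeast cell lysis; measured by: luminescent adenylate kinase detection reagent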
# rRNA inh HTS: inhibitors of bacterial rRNA selective over humanized ribosomes | E. coli WT GFP vs humanized-ribosome RFP mutants, fluorescence, 24 h; active compounds read low; DMSO median 0, no signal -100 | 1.6% of 350,000 active | GFP signal change (wild-type ribosome), % (concentration not given with the values);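 active = significant combined selectivity score with lowered wild-type GFP, culture density cut under 30%, mutant RFP and density less affected; inactive = any of these conditions unmet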
# miR122 inh: inhibitors of miR-122 in Huh7 cells | Huh7 miR-122 Renilla luciferase sensor, 48 h; neutral wells = 0, positive control = 100 | activation (reporter increase), % at 12.5 µM | 0.3% of 340,000 active | AID 602342;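 active = mean replicate activation score at least 90 and every replicate individually at or above 90; inconclusive = only one of the two criteria met; inactive = neither criterion met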;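 also: higher luciferase means less miR-122 activity so hits act as miR-122 inhibitors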
# DENV2 CPE rescue: protects cells from dengue virus 2 cytopathic effect; CPE inhibition, % at 9.99 µM; DENV2-infected cells, cytopathic effect rescue, plate reader; 1.7% of 350,000 active; in the data active = CPE inhibition above about 20%, passing the limit was not always enough; inconclusive = no clear call, values can overlap the other calls; tested in BHK-21 cells;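 also: 0% = median of neutral control wells and 100% = median of positive control wells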
# Active calls of the source: *; u = inconclusive; x = no result given; [ ] = remark or other dose. Shown are actives, neighbours in structure and some others; about 3.1% of the full set was active somewhere.
SMILES,E-selectin induc,Cneo AK release,rRNA inh HTS,miR122 inh,DENV2 CPE rescue
CCOC(=O)C1=C2c3ccc4ccccc4c3CC(C)(C)N2C(=O)C1=O,-3,-2,-29*,x,3
CC(C)NC(=O)N(C)C[C@@H]1OCCCC[C@H](C)Oc2ccc(NC(=O)c3ccccc3)cc2C(=O)N([C@H](C)CO)C[C@H]1C,2,91*,-2,-4[16.7 µM],0
O=C(OCc1cn([C@H]2C[C@H](c3ccccc3)N(CC3CCCCC3)C[C@@H]2O)nn1)c1ccccc1,5,1,9,1,-4
CCN1C/C(=C\c2cccc([N+](=O)[O-])c2)C(=O)/C(=C/c2cccc([N+](=O)[O-])c2)C1,x,0,11,-6,33*
COc1ccc(CCN=C(N)C(C)c2ccccc2)cc1OC (stereo not drawn),x,2,20,-4,-3
CC(C)(C)c1ccccc1OCCCCCn1ccnc1,2,x,-55*,x,7
N#C[C@H]1[C@@H](c2ccccc2-c2ccc(F)cc2)[C@@H](CO)N1c1ncc(-c2ccccc2)s1,0,x,1,x,23*
COc1ccc(S(=O)(=O)Nc2cccc3c2O[C@@H](CN(C)S(C)(=O)=O)[C@@H](C)CN([C@@H](C)CO)C3=O)cc1,-3,57,2,8[16.7 µM],120*
C[C@H](CO)N1C[C@H](C)[C@@H](CN(C)Cc2ccc(Oc3ccccc3)cc2)Oc2ccc(NC(=O)Nc3ccc(C(F)(F)F)cc3)cc2CC1=O,36*,1,2,-23[16.7 µM],-4
C[C@@H]1CN([C@H](C)CO)C(=O)c2cc(NC(=O)Nc3ccc4c(c3)OCO4)ccc2O[C@@H](C)CCCCO[C@H]1CN(C)S(=O)(=O)c1ccc(Cl)cc1,2,-10,2,-9[16.7 µM],38*
CCOc1ccc2nc(NC(=O)C34CC5CC(CC(NC(C)=O)(C5)C3)C4)sc2c1,0,-4,-33*,x,1
Cc1cc(/C=C(\C#N)C(=O)NCc2ccco2)c(C)n1-c1cccnc1,x,x,-18,x,-4
Cc1ccc(NC(C)C(=O)N/N=C/c2ccc([N+](=O)[O-])s2)cc1 (stereo not drawn),16,-4,-22*,6,3
Cc1ccccc1-c1cc(C(=O)NCc2cccc(Br)c2)nn1CC1CC(c2cccc([N+](=O)[O-])c2)=NO1 (stereo not drawn),0,-2,10,x,34*
c1ccc(OCc2noc(CN3CCC(C4CCCCC4)C3)n2)cc1 (stereo not drawn),0,x,-31,x,-5
O=C(Nc1ccc(C(=O)O)cc1)/C(=C\C=C\c1ccccc1)NC(=O)c1cccc(Br)c1,x,x,-41,x,-7
Cc1nonc1CN(C)C(=O)c1cc(COc2ccc(F)cc2Cl)on1,x,-8,-17,1,-2
NC(=O)CSc1nnc(SCc2ccc(F)cc2)s1,27*,-1,11,3,-10
CO[C@@H]1CN(C)C(=O)c2cc(NS(C)(=O)=O)ccc2OC[C@@H](C)NC[C@H]1C,0,49,1,x,-9
O=C(CSc1nc2ccc(Cl)cc2[nH]1)NCCc1ccccc1,0,x,-9,x,18
Cc1cc(C(=O)COC(=O)c2ccc(Br)o2)c(C)n1C,3,-1,-23*,-2,1
CC(=O)Nc1ccc(NC(=O)C2(C)Cc3c(-c4ccc5c(c4)OCO5)ccnc3O2)cc1 (stereo not drawn),0,1,-3,0,-6
O=C(Nc1ccc(Cl)cc1)Nc1ccc(-c2cnco2)cc1,0,0,-22*,-1,u
O=C(O)CCC(=O)Nc1sc2c(c1C(=O)NCc1ccccc1)CCCC2,0,0,-5,-6,0
COC(=O)C1=CO[C@@H](O[C@@H]2O[C@H](CO)[C@@H](O)[C@H](O)[C@H]2O)C2C1CC(O)O[C@H]2C (stereo partly drawn),0,1,4,x,23*
SMILES,E-selectin induc,Cneo AK release,rRNA inh HTS,miR122 inh,DENV2 CPE rescue
COc1ccc(CCN=C(N)NS(=O)(=O)c2ccc(F)cc2)cc1,x,x,1,x,-2
CN1[C@H](C(=O)NC2CCCC2)[C@@H](CO)[C@@H]2Cn3c(ccc(/C=C/c4ccccc4)c3=O)[C@@H]21,0,x,-9,x,u
CCOC(=O)c1c(C)c(C(=O)Nc2ccc(N(C)C)cc2)c(C)n1CC,x,-2,-16*,7,1
CN(C1CCCCC1)S(=O)(=O)c1cccc(C(=O)Nc2ccccn2)c1,-2,0,-26,22,8
C[C@H](CO)N1C[C@H](C)[C@@H](CN(C)C(=O)CN2CCOCC2)Oc2ncc(-c3cncnc3)cc2C1=O,0,1,9,-1,16
CC1(C)Cc2c(cnn2-c2ccc(F)cc2)C(NC(=O)c2cnccn2)C1 (stereo not drawn),0,1,4,-6,-8
Cc1ccc(C)c(Nc2cc(C(=O)NCc3cccnc3)c3ccccc3n2)c1,5,-23,-26*,50,1
CN1c2ccc(-c3ccccc3F)cc2[C@@H]2[C@@H](CCN2C(=O)c2cccc(F)c2)[C@@H]1CO,0,-21,-14,7[16.7 µM],76*
Cc1nc(C(=O)NNC(=O)c2ccc(Cl)cc2)c(C(F)(F)F)o1,0,-1,-30*,-2,-6
CN1CCN(C(=O)C[C@H]2C[C@@H]3c4cc(NC(=O)C5CCC5)ccc4O[C@@H]3[C@@H](CO)O2)CC1,0,0,9,7[16.7 µM],-5
C/C(=N\NC(=O)c1cc(O)ccc1O)c1cccc(NC(=O)c2ccc(Cl)cc2)c1,0,-14,-26*,-1,-2
COc1ccc([N+](=O)[O-])cc1NC(=O)/C=C/C(=O)O,x,9,3,-1,66*
c1ccc(CNc2ncnc3c2cnn3-c2ccccc2)cc1,x,0,x,-4,x
Cc1cccc(-c2ccc(C3[C@@H]4CN(C(=O)C5CCCCC5)C[C@H]3N4)cc2)c1 (stereo partly drawn),0,x,-61,x,-3
CC(=O)Nc1ccc(C(=O)c2ccccc2)cc1,x,0,x,0,x
Cc1cc(Cl)c2oc(C(=O)N(CCO)Cc3ccccc3)c(C)c2c1,1,0,-45,7,-3
CO[C@H]1CC[C@@H]2CCOc3ccc(C#N)cc3C(=O)N(C)C[C@H](C)C(=O)N(C)C[C@H]1O2,0,-1,4,x,-1
O=C(Cc1ccccn1)N[C@@H]1CC[C@H](CCn2cc(-c3ccc(F)cc3)nn2)O[C@H]1CO,0,x,-1,x,-2

# Screens deposited in PubChem BioAssay by Broad Institute.
